# In the EternaBench riboswitch data:
# What was measured:
# [1] = system: MS2 coat protein; test: apparent Kd, MS2 coat protein; higher = weaker binding; RNA-MaP array; tryptophan 2.4 mM where present
# How it was run: (§1)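 Green signal from SNAP-549-labelled MS2 coat protein was normalised to red-channel RNA signal and to the median Fmax of control clusters. The protein was titrated from 0.7 or 1.5 nM, doubling to 3 µM, without and then with constant ligand, over designs transcribed by stalled E. coli RNA polymerase on Illumina sequencing-chip clusters, in 100 mM Tris-HCl pH 7.5, 80 mM KCl, 4 mM MgCl2, BSA, DTT, yeast tRNA and Tween-20. The apparent Kd is the median of filtered per-cluster binding-curve fits.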
# [2] = system: MS2 coat protein; test: apparent Kd, MS2 coat protein; higher = weaker binding; RNA-MaP array; theophylline 2 mM where present
# How it was run: as §1
# [3] = designed as: ON switch for tryptophan, no ligand
# [4] = ligand present: tryptophan, designed as: ON switch for tryptophan
# [5] = designed as: OFF switch for tryptophan, no ligand
# [6] = ligand present: tryptophan, designed as: OFF switch for tryptophan
# [7] = designed as: ON switch for theophylline, no ligand
# [8] = ligand present: theophylline, designed as: ON switch for theophylline
# [9] = designed as: OFF switch for theophylline, no ligand
# [10] = ligand present: theophylline, designed as: OFF switch for theophylline
Sequence,"apparent Kd [1, 3]","apparent Kd [1, 4]","apparent Kd [1, 5]","apparent Kd [1, 6]",further results
GGUUACUCUACGGCCGCCACUGUAAUGUAAAGAUUCCUGUACAUGACAUGAGGAUCACCCAUGUGCAGGACCGGGUAGUGUAACC,194 nM,52.6 nM,,,
AUGCAUAGCACGGCCGCCACUCCAUGUAAACAUGAGGAUCACCCAUGUAAUUUGGAUGUUUUAUAGAGGACCGGGUGAAAUGCAA,,,8.88 nM,15.1 nM,
UGUAUUGGAAACAGUACUAGUGAUCCGGUCCGAGGACCGGUACGGCCGCCACUCGAUAUAAAUAAACAUGAGGAUCACCCAUGUA,,,14.9 nM,29.8 nM,
UAACAUGAGGAUCACCCAUGUAUACUAAGUCGAGGACCGGUACGGCCGCCACUCGAACUUCAAGAAUAGGCGGUAAAUGUAAGUA,,,11.5 nM,13.3 nM,
AAAUGUACGUCGGCCGCCACUGCGCUGAAGACAGUCACAUGAGGAUCACCCAUGUACGACAAGGGUAGGACCGGGAUGUGAGGGU,91.4 nM,44.7 nM,,,
AAUAAUAUCCUCAUGUGAGUCGUACCAUAACGAGGACCGGUACGGCCGCCACUCGAACAUGAGGAUCACCCAUGUAGGUAUGAUA,85.9 nM,200 nM,,,
AAUAAACAUGAGGAUCACCCAUGUUGUUGACGAGGACCGGUACGGCCGCCACUCGACAUGAGGAUCACCCAUGUUGUCACAUGAG,180 nM,151 nM,,,
GAUACUAUGAAAGUAGUAUCUACGUGUUGACGAGGACCGGUACGGCCGCCACUCGACAUGAGGAUCACCCAUGUAUAGAAUAUGU,20.6 nM,14.8 nM,,,
UAAUAAGUACCGGUUCUCAGAUCCUCAUGUCGAGGACCGGUACGGCCGCCACUCGAAACAUGAGGAUCACCCAUGUAAUAAUAAU,,,36.2 nM,31.7 nM,
AUGGAGACCUCGGCCGCCACUCUCCAUGAGGAUCUCCCAUGUAACAUGAGGAUCACCCAUGUACUGAGGACCGGGAGGUCCUUGA,9.9 nM,10.8 nM,,,
CGCGGUUGAGAUGGGCCUUUGAUAAGUCUGCGAGGACCGGUACGGCCGCCACUCGAGGACAUGAGGAUCACCCAUGUACUUCGCG,,,47.3 nM,17.8 nM,
CUAUAUGGAAACAUAUAGAAGCGAAAGCAACGAGGACCGGUACGGCCGCCACUCGAAGAGUGGUGGACAUGAGGAUCACCCAUGU,63.3 nM,52.8 nM,,,
GGAUGGAACUCGGCCGCCACUGGUGAUCCUAAUGUACAUGAGGAUCACCCAUGUACAUGAGAAGAUAGGACCGGGAGAUAACAUG,27.7 nM,19.8 nM,,,
CAAUAAGUACCGGUCCUCAGAUCCUCAUGACGAGGACCGGUACGGCCGCCACUCGAAACAUGAGGAUCACCCAUGUAAUAAUAAC,,,40.9 nM,30.5 nM,
CUAUAAAUAGCGGCCGCCACUUACUCAUGAGGUAACAACAUGAGGAUCACCCAUGUUUGAGGAUCAAGGACCGGGCUAUUUAUAG,29.8 nM,17.6 nM,,,
UUAUGCAGGUCGGCCGCCACUACACACAUGAGGAUCACCCAUGUAGUUACUGGGUGAAGUGGCAGUAGGACCGGGACCUGCAUAU,371 nM,227 nM,,,
GCGACCCUGAGAUCCUGCGUAACGUGAACACGAGGACCGGUACGGCCGCCACUCGAGAGAACAUGAGGAUCACCCAUGUCUGAGC,,,20.4 nM,22.2 nM,
CCUAUGCAGUCGGCCGCCACUGAUAAAGUUAUCUUUACCUCAGAAACAUGAGGAUCACCCAUGUACAGGACCGGGACUGUAUAGG,,,12.7 nM,19.8 nM,
CCAUUGAUGACGGCCGCCACUGUCUACAUGAGGAUCACCCAUGUAUAGCAGGGUGGACCUAUGGACAGGACCGGGUCACUUGUCC,,,11 nM,12.3 nM,
UUCUUUAAGUCGGCCGCCACUGAAACAUGAGGAUCACCCAUGUAAAUUUGGGAGUAGGUAUAUUACAGGACCGGGACUAUAGUAA,,,29.9 nM,54.8 nM,
GGUUACUCUACGGCCGCCACUGAACAUGAGGAUCACCCAUGUAAUGUUCAGACGUCUUUAGACGACAGGACCGGGUAGUGUAACC,178 nM,151 nM,,,
AAUGUAUGCCACAUGAGGAUCACCCAUGUGCGAGGACCGGUACGGCCGCCACUCGGUCGGUGGUUAAUGAAGAUAUACAAUAAUG,,,11.5 nM,15.5 nM,
ACCGCGGUAUCGGCCGCCACUUGUGGGUUAAAUCUGGUACAUGAGGAUCACCCAUGUGUCUCCUCGAGGACCGGGAUAGCGUGAC,158 nM,23.9 nM,,,
UUACAUGAGGAUCACCCAUGUUUACUAUGUCGAGGACCGGUACGGCCGCCACUCGUAUUUGAUGAUUUAGGUGCCACAAGUUAUU,,,21.2 nM,20.5 nM,
UGAUACCAGUCGGCCGCCACUACAUGAGGAUCACCCAUGUAUGGGUCAAUGCUAGAUACUAGCAGUAGGACCGGGACUGGUAUCU,,,11.4 nM,36.1 nM,
GGUAUGUAUUCGGAAACGAAUGCAUACCAACGAGGACCGGUACGGCCGCCACUCGGCCGUGAUCAACAUGAGGAUCACCCAUGUA,,,15.8 nM,26.8 nM,

Sequence,"apparent Kd [1, 3]","apparent Kd [1, 4]","apparent Kd [1, 5]","apparent Kd [1, 6]",further results
ACAUGAGGAUCACCCAUGUUUGAUGUUCCUCGAGGACCGGUACGGCCGCCACUCGAACGAGUGGCGCGCGAGUGCGCACUCGCGC,12.2 nM,12.5 nM,,,
AUGGAGACCUCGGCCGCCACUCUCCAUGAGGAUCUCCCAUGUAACAUGAGGAUCACCCAUGUGCUGAGGACCGGGAGGUCCUGAA,10.6 nM,12 nM,,,
AUGACUCACAAAGAAGAUAAAAUGGGUGAACGAGGACCGGUACGGCCGCCACUCGGACAUGAGGAUCACCCAUGUCCAUGUGCAA,,,22.1 nM,28.8 nM,
AAUCAUGAAAACAUGACAUGAGGAUCACUCCGAGGACCGGUACGGCCGCCACUCGCGAGGAGGCGGACAUGAGGAUCACCCAUGU,254 nM,66.3 nM,,,
UGGGUACCGACGGCCGCCACUGACUAUAGACAUGAGGAUCACCCAUGUAGAGAUCCUAGACUACCCAGGACCGGGUCUGGUGCUA,,,124 nM,220 nM,
AACAUGAGGAUCACCCAUGUCCUCAUGAUUCGAGGACCGGUACGGCCGCCACUCGGUCCUCGCGAGGAGGAGUCAAAGACUCCAA,178 nM,393 nM,,,
AGAAUAUAGUCGGCCGCCACUCUACAAACAUGAGGAUCACCCAUGUUCACAUAGUGGAAACACAUGAGGACCGGGACAUAGGCAU,15.6 nM,14.2 nM,,,
UUGCCCAGUACGGCCGCCACUGUGUGCAGGGAACCCAGGUCCACAUGAGGAUCACCCAUGUACAGCAGGACCGGGUACUUGCAAU,,,9.03 nM,11.7 nM,
UAUUAUCAGUCGGCCGCCACUGACACAUGAGGAUCACCCAUGUAAUUUGGGUUAUAUAUAAAUUACAGGACCGGGACAAAUGCUA,,,341 nM,280 nM,
ACACAUGAGGAUCACCCAUGUUGAGGAACACGAGGACCGGUACGGCCGCCACUCGACACAUGAGGAUCACCCAUGUGAUCACCCA,141 nM,169 nM,,,
UCGGACAUGAGGAUCACCCAUGUAAAUCCUCGAGGACCGGUACGGCCGCCACUCGAACGAGUGGCACGCGAGUGCGCACUCGCGU,30.9 nM,27.7 nM,,,
UUCAGUACAACAGAUACCAGACAGUACUCUAAAUUGCAACAUGAGGAUCACCCAUGUAUAGUCCCUUGGCAGCUGUAAUGGGUGA,,,,,"apparent Kd [2, 7]: 114 nM; apparent Kd [2, 8]: 174 nM"
CCUAUGCAGUCGGCCGCCACUGAACAUGAGGAUCACCCAUGUAUAUAAAGAUCCUGAUAUAAUAACAGGACCGGGACUGUAUAGG,,,59.7 nM,157 nM,
AGCGCUGUGCAUGAUACCAGCUACAUGAGGAUCACCCAUGUGCGUCAGAAAUGACUGUGUAGCCCUUGGCAGCAUAAAGCAUGUA,,,,,"apparent Kd [2, 9]: 19 nM; apparent Kd [2, 10]: 58.8 nM"
GUAUGGAAACAUACUAUGGUAUCGUGAGAUACCAGUACAGAAAUGUACCCUUGGCAGCUCGCGCAUACAUGAGGAUCACCCAUGU,,,,,"apparent Kd [2, 9]: 18.1 nM; apparent Kd [2, 10]: 25.7 nM"
AAUAUAAGUGUAAUUAUAUUUAUAUCUGAUACCAGACUCUCAUGUGUCCCUUGGCAGCAGUUACAUGAGGAUCACCCAUGUAUUA,,,,,"apparent Kd [2, 7]: 76 nM; apparent Kd [2, 8]: 21.6 nM"
AUGGCGUUGGUGUAGCUGUGAAAUGGCGAUACCAGCGUGGAAACACGCCCUUGGCAGCGCCAAAACAUGAGGAUCACCCAUGUUA,,,,,"apparent Kd [2, 9]: 20.1 nM; apparent Kd [2, 10]: 96.6 nM"
GUCAGUAGAACAGAUACCAGUCAAAAGCUGUGAUCUCAUAACAUGAGGAUCACCCAUGUUGACCCUUGGCAGCUGUGGGCGAGGG,,,,,"apparent Kd [2, 9]: 19.6 nM; apparent Kd [2, 10]: 64.6 nM"
CUCUGAGUGAGCAAUCACUCAGAGGCGGAUACCAGCGAGGUCCAUCGCCCUUGGCAGCCGAACAUGAGGAUCACCCAUGUCGGUA,,,,,"apparent Kd [2, 7]: 10.1 nM; apparent Kd [2, 8]: 16.6 nM"
AACCGAGGCUAUCCUCUAAGAAUAUGUGAUACCAGAAUAAUUUUAUUCCCUUGGCAGCAUGACAUGAGGAUCACCCAUGUGUCUU,,,,,"apparent Kd [2, 7]: 134 nM; apparent Kd [2, 8]: 134 nM"
AAGAAGUUUUGAUUUUUAUGAAGUAGUGAUACCAGUCAAGAAAGAGACCCUUGGCAGCGCAACAUGAGGAUCACCCAUGUAAGAA,,,,,"apparent Kd [2, 9]: 25.4 nM; apparent Kd [2, 10]: 27.2 nM"
ACAUGAACAUGAGGAUCACCCAUGUAUGAUACCAGAAAAGAAGAGUUCCCUUGGCAGCGUACAACACAUGAGGAUCACCCAUGUG,,,,,"apparent Kd [2, 7]: 24.1 nM; apparent Kd [2, 8]: 24.3 nM"
UUUUUUAUCAUGGCGUAUCGGAAAACCGAUACCAGUACAGAAAUGUACCCUUGGCAGCGGCGUUUUACAUGAGGAUCACCCAUGU,,,,,"apparent Kd [2, 9]: 14.5 nM; apparent Kd [2, 10]: 69.2 nM"
AGCGGAACGGAAGGGUCCCAAAAUUGUGAUACCAGCCUUGAAUCCGGCCCUUGGCAGCACAUGAGGAUCACCCAUGUACUGCGAU,,,,,"apparent Kd [2, 9]: 12.9 nM; apparent Kd [2, 10]: 39.4 nM"
AGCGACAUGCGUGAUACCAGCUACAUGAGGAUCACCCAUGUCAGCAGGAAACUGCUGUGUAGCCCUUGGCAGCACAGUGCAUGUC,,,,,"apparent Kd [2, 9]: 12.7 nM; apparent Kd [2, 10]: 24.7 nM"
UUCUACAUGAGGAUCACCCAUGUGGGUGAUACCAGCACUUUUUGGUGCCCUUGGCAGCACAUGAGAAUACCGUACGAUCGGUGAU,,,,,"apparent Kd [2, 7]: 376 nM; apparent Kd [2, 8]: 615 nM"
